Results from ChEMBL document CHEMBL4330094, “Potent Metabolic Sialylation Inhibitors Based on C-5-Modified Fluorinated Sialic Acids” (J Med Chem, 2019).
Calls of active or inactive are those of the source. The rule behind the calls is not given here.

Tested on: B16-F10
Test: Effect on total cell surface glycosylation in mouse B16F10 cells assessed as inhibition of biotinylated PHA-L lectin binding at 102.4 uM after 3 days by flow cytometry
Assay type: cell-based
Conditions: b16-f10, 72 h
Method in brief: (§1)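 B16-F10 cells were exposed 3 days to 102.4 µM compound or DMSO. Staining used biotinylated lectins (AAL 5, PNA 5, GSL-I 1, LCA 1, PHA-L 1, PSA 1, SJA 1, WGA 1 µg/ml) in carbo-free blocking buffer with 1 mM CaCl and 1 mM MgCl for 45-60 min at 4 °C, then streptavidin-PE for 20 min at 4 °C. Flow cytometry read-out was MFI, mean ± SEM from two independent experiments.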

Compound | Activity
C=CCOC(=O)N[C@H]1[C@H]([C@H](OC(C)=O)[C@@H](COC(C)=O)OC(C)=O)OC(OC(C)=O)(C(=O)OC)[C@H](F)[C@@H]1OC(C)=O (some centres undefined) | Non-Toxic

Tested on: B16-F10
Test: Effect on total cell surface glycosylation in mouse B16F10 cells assessed as inhibition of biotinylated SJA-lectin binding at 102.4 uM after 3 days by flow cytometry
Assay type: cell-based
Conditions: b16-f10, 72 h
Method in brief: as §1

Compound | Activity
C=CCOC(=O)N[C@H]1[C@H]([C@H](OC(C)=O)[C@@H](COC(C)=O)OC(C)=O)OC(OC(C)=O)(C(=O)OC)[C@H](F)[C@@H]1OC(C)=O (some centres undefined) | Non-Toxic

Tested on: B16-F10
Test: Effect on total cell surface glycosylation in mouse B16F10 cells assessed as inhibition of biotinylated AAL-lectin binding at 102.4 uM after 3 days by flow cytometry
Assay type: cell-based
Conditions: b16-f10, 72 h
Method in brief: as §1

Compound | Activity
C=CCOC(=O)N[C@H]1[C@H]([C@H](OC(C)=O)[C@@H](COC(C)=O)OC(C)=O)OC(OC(C)=O)(C(=O)OC)[C@H](F)[C@@H]1OC(C)=O (some centres undefined) | Non-Toxic

Tested on: B16-F10
Test: Effect on total cell surface glycosylation in mouse B16F10 cells assessed as inhibition of biotinylated LCA-lectin binding at 102.4 uM after 3 days by flow cytometry
Assay type: cell-based
Conditions: b16-f10, 72 h
Method in brief: as §1

Compound | Activity
C=CCOC(=O)N[C@H]1[C@H]([C@H](OC(C)=O)[C@@H](COC(C)=O)OC(C)=O)OC(OC(C)=O)(C(=O)OC)[C@H](F)[C@@H]1OC(C)=O (some centres undefined) | Non-Toxic

Tested on: B16-F10
Test: Effect on total cell surface glycosylation in mouse B16F10 cells assessed as inhibition of biotinylated GSL1-lectin binding at 102.4 uM after 3 days by flow cytometry
Assay type: cell-based
Conditions: b16-f10, 72 h
Method in brief: as §1

Compound | Activity
C=CCOC(=O)N[C@H]1[C@H]([C@H](OC(C)=O)[C@@H](COC(C)=O)OC(C)=O)OC(OC(C)=O)(C(=O)OC)[C@H](F)[C@@H]1OC(C)=O (some centres undefined) | Non-Toxic

Tested on: B16-F10
Test: Inhibition of sialyltransferase in mouse B16-F10 cells assessed as recovery time for sialylation at 25.6 uM pretreated for 3 days followed by washing and re-seeding and measured after 6 days by biotinylated MAL2 lectin-based flow cytometry
Assay type: cell-based
Conditions: not given
Method in brief: (§2)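 B16-F10 cells were pretreated 3 days with 25.6 or 51.2 µM compound or DMSO, washed, reseeded, and sampled daily for 6 days. They were stained with biotinylated MALII (5 µg/ml, 45-60 min, 4 °C) plus streptavidin-PE. Flow cytometry MFI was normalized to control as % lectin binding.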

Compound | sialylation recovery time
C=CCOC(=O)N[C@H]1[C@H]([C@H](OC(C)=O)[C@@H](COC(C)=O)OC(C)=O)OC(OC(C)=O)(C(=O)OC)[C@H](F)[C@@H]1OC(C)=O (some centres undefined) | Active

Tested on: not listed separately
Test: Inhibition of sialyltransferase in mouse B16F10 cells assessed as decrease in lectin binding after 3 days by biotinylated MAL2 lectin and streptavidin-PE based flow cytometry
Assay type: cell-based
Conditions: not given
Method in brief: (§3)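 Each cell line was incubated 3 days with increasing compound concentrations or equivalent DMSO. Cells were stained with biotinylated MALII (5 µg/ml) in carbo-free blocking buffer with 1 mM CaCl/MgCl for 45-60 min at 4 °C, washed in PBS/1% BSA/0.02% azide, then stained with streptavidin-PE for 20 min at 4 °C. For flow cytometry, MFI was normalized to control as % lectin binding.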

EC50 | Compound
1390 nM | C=CCOC(=O)N[C@H]1[C@H]([C@H](OC(C)=O)[C@@H](COC(C)=O)OC(C)=O)OC(OC(C)=O)(C(=O)OC)[C@H](F)[C@@H]1OC(C)=O (some centres undefined)

Tested on: not listed separately
Test: Inhibition of sialyltransferase in mouse EL4 cells assessed as decrease in lectin binding after 3 days by biotinylated MAL2 lectin and streptavidin-PE based flow cytometry
Assay type: cell-based
Conditions: not given
Method in brief: as §3

EC50 | Compound
39900 nM | C=CCOC(=O)N[C@H]1[C@H]([C@H](OC(C)=O)[C@@H](COC(C)=O)OC(C)=O)OC(OC(C)=O)(C(=O)OC)[C@H](F)[C@@H]1OC(C)=O (some centres undefined)

Tested on: B16-F10
Test: Effect on total cell surface glycosylation in mouse B16F10 cells assessed as inhibition of biotinylated PSA-lectin binding at 102.4 uM after 3 days by flow cytometry
Assay type: cell-based
Conditions: b16-f10, 72 h
Method in brief: as §1

Compound | Activity
C=CCOC(=O)N[C@H]1[C@H]([C@H](OC(C)=O)[C@@H](COC(C)=O)OC(C)=O)OC(OC(C)=O)(C(=O)OC)[C@H](F)[C@@H]1OC(C)=O (some centres undefined) | Non-Toxic

Tested on: not listed separately
Test: Inhibition of sialyltransferase in HEK293 cells assessed as decrease in lectin binding after 3 days by biotinylated MAL2 lectin and streptavidin-PE based flow cytometry
Assay type: cell-based, Homo sapiens
Conditions: not given
Method in brief: as §3

EC50 | Compound
1830 nM | C=CCOC(=O)N[C@H]1[C@H]([C@H](OC(C)=O)[C@@H](COC(C)=O)OC(C)=O)OC(OC(C)=O)(C(=O)OC)[C@H](F)[C@@H]1OC(C)=O (some centres undefined)

Tested on: B16-F10
Test: Relative inhibitory potency, ratio of SiaFAc to compound EC50 for inhibition of sialyltransferase in mouse B16-F10 cells
Assay type: cell-based
Conditions: not given

Compound | Ratio EC50
C=CCOC(=O)N[C@H]1[C@H]([C@H](OC(C)=O)[C@@H](COC(C)=O)OC(C)=O)OC(OC(C)=O)(C(=O)OC)[C@H](F)[C@@H]1OC(C)=O (some centres undefined) | 19

Tested on: B16-F10
Test: Inhibition of sialyltransferase in mouse B16-F10 cells assessed as recovery time for sialylation at 51.2 uM pretreated for 3 days followed by washing and re-seeding and measured after 6 days by biotinylated MAL2 lectin-based flow cytometry
Assay type: cell-based
Conditions: not given
Method in brief: as §2

Compound | TIME
C=CCOC(=O)N[C@H]1[C@H]([C@H](OC(C)=O)[C@@H](COC(C)=O)OC(C)=O)OC(OC(C)=O)(C(=O)OC)[C@H](F)[C@@H]1OC(C)=O (some centres undefined) | 120 to 144 h

Tested on: not listed separately
Test: Inhibition of sialyltransferase in human THP1 cells assessed as decrease in lectin binding after 3 days by biotinylated MAL2 lectin and streptavidin-PE based flow cytometry
Assay type: cell-based
Conditions: not given
Method in brief: as §3

EC50 | Compound
410 nM | C=CCOC(=O)N[C@H]1[C@H]([C@H](OC(C)=O)[C@@H](COC(C)=O)OC(C)=O)OC(OC(C)=O)(C(=O)OC)[C@H](F)[C@@H]1OC(C)=O (some centres undefined)

Tested on: B16-F10
Test: Effect on total cell surface glycosylation in mouse B16F10 cells assessed as inhibition of biotinylated WGA-lectin binding at 102.4 uM after 3 days by flow cytometry
Assay type: cell-based
Conditions: b16-f10, 72 h
Method in brief: as §1

Compound | Activity
C=CCOC(=O)N[C@H]1[C@H]([C@H](OC(C)=O)[C@@H](COC(C)=O)OC(C)=O)OC(OC(C)=O)(C(=O)OC)[C@H](F)[C@@H]1OC(C)=O (some centres undefined) | Non-Toxic

Tested on: B16-F10
Test: Cytotoxicity against mouse B16F10 cells assessed as reduction in metabolic activity at 204.8 uM after 3 days by MTT assay
Assay type: ADME, cell-based
Conditions: b16-f10, 72 h

Compound | Activity
C=CCOC(=O)N[C@H]1[C@H]([C@H](OC(C)=O)[C@@H](COC(C)=O)OC(C)=O)OC(OC(C)=O)(C(=O)OC)[C@H](F)[C@@H]1OC(C)=O (some centres undefined) | Non-Toxic

Tested on: not listed separately
Test: Inhibition of sialyltransferase in mouse 9464D cells assessed as decrease in lectin binding after 3 days by biotinylated MAL2 lectin and streptavidin-PE based flow cytometry
Assay type: cell-based
Conditions: not given
Method in brief: as §3

EC50 | Compound
6910 nM | C=CCOC(=O)N[C@H]1[C@H]([C@H](OC(C)=O)[C@@H](COC(C)=O)OC(C)=O)OC(OC(C)=O)(C(=O)OC)[C@H](F)[C@@H]1OC(C)=O (some centres undefined)

Tested on: not listed separately
Test: Inhibition of sialyltransferase in human HeLa cells assessed as decrease in lectin binding after 3 days by biotinylated MAL2 lectin and streptavidin-PE based flow cytometry
Assay type: cell-based
Conditions: not given
Method in brief: as §3

EC50 | Compound
1770 nM | C=CCOC(=O)N[C@H]1[C@H]([C@H](OC(C)=O)[C@@H](COC(C)=O)OC(C)=O)OC(OC(C)=O)(C(=O)OC)[C@H](F)[C@@H]1OC(C)=O (some centres undefined)

Tested on: B16-F10
Test: Effect on total cell surface glycosylation in mouse B16F10 cells assessed as inhibition of biotinylated PNA lectin binding at 102.4 uM after 3 days by flow cytometry
Assay type: cell-based
Conditions: b16-f10, 72 h
Method in brief: as §1

Compound | Activity
C=CCOC(=O)N[C@H]1[C@H]([C@H](OC(C)=O)[C@@H](COC(C)=O)OC(C)=O)OC(OC(C)=O)(C(=O)OC)[C@H](F)[C@@H]1OC(C)=O (some centres undefined) | Non-Toxic

Tested on: B16-F10
Test: Cytotoxicity against mouse B16F10 cells assessed as reduction in metabolic activity at <51.2 uM after 3 days by MTT assay
Assay type: ADME, cell-based
Conditions: b16-f10, 72 h

Compound | Activity
C=CCOC(=O)N[C@H]1[C@H]([C@H](OC(C)=O)[C@@H](COC(C)=O)OC(C)=O)OC(OC(C)=O)(C(=O)OC)[C@H](F)[C@@H]1OC(C)=O (some centres undefined) | Non-Toxic
